CendR NRP1 mod: modulators of CendR peptide binding to human neuropilin-1. O14786. FAM-RPARPAR peptide binding to NRP-1, fluorescence polarization. inhibition, % at 25 µM. 0.85% of 360,000 active. AID 602438;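 active = inhibition or corrected inhibition above about 18%, plus a signal ratio from 0.5 to 1.5, limit read from the data, passing the limit was not always enough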
Target sequence (O14786 whole entry, looked up): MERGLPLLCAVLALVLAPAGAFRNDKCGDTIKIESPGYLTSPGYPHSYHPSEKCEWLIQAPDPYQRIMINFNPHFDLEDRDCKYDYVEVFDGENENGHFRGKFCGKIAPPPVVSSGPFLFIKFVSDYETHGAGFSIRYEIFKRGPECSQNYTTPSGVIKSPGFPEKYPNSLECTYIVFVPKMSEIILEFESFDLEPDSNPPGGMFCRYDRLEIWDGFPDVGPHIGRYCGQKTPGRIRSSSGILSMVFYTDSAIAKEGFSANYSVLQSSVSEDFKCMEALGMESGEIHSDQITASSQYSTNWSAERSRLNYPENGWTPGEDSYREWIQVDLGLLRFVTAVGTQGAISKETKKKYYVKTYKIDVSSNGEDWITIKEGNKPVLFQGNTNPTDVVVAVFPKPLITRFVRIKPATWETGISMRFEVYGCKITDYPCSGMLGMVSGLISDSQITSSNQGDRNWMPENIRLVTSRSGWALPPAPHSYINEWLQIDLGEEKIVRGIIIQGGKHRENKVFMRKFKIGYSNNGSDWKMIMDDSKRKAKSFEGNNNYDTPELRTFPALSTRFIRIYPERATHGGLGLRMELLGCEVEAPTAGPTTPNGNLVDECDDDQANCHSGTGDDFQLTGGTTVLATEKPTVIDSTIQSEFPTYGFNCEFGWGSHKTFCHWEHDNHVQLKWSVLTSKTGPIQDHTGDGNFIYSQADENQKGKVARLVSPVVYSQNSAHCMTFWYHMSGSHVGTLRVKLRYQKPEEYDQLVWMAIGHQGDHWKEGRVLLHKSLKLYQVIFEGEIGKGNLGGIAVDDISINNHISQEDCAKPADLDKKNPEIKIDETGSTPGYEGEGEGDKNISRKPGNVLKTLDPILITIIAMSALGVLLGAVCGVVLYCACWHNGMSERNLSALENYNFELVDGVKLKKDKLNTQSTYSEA
ABCB6 inh 2: inhibitors of human ABC transporter ABCB6. 0.19% of 360,000 active. fluorescence ratio to DMSO, % at 10 µM. K562-ABCB6 porphyrin accumulation, flow cytometry, 1 h; stronger effect = lower value;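 active = fluorescence ratio to DMSO below 75%, the collection mean minus 3 SD; inconclusive = too few cells collected in the well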;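 also: signal is porphyrin accumulated inside mitochondria; 100% equals median channel fluorescence of DMSO control wells; lower ratio means ABCB6 inhibition with less porphyrin fluorescence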
Exocytosis inh: lytic granule exocytosis inhibition | TALL-104 LAMP-1 surface exposure, flow cytometry; cells stimulated with thapsigargin and PMA | inhibition, % at 10 µM | 0.66% of 360,000 active | AID 651702;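 active = inhibition above about 55%, limit read from the data; inconclusive = no clear call, values can overlap the other calls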
Arr AP2 block: blocks beta-arrestin peptide binding to AP2 adaptin. FITC-arrestin peptide / GST-AP2 beads, flow cytometry; AP2 beta2 appendage carries R879A mutation. inhibition, % at 10 µM. 0.31% of 340,000 active. AID 504490;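 active = inhibition above a set limit, near 3 SD of compounds lacking own fluorescence, cut at about 54% in these data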;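 also: plate controls were DMSO wells for no effect and 5 µM unlabelled arrestin peptide for full effect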
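system = GST-tagged AP2 beta2-adaptin appendage (R879A) on 4 µm glutathione beads | reagent = FITC-labelled arrestin peptide probe, 50 nM final | schedule = compound with beads 12 min RT, then probe 1 h RT | signal = HyperCyt-sampled flow cytometry, FL1 channel, ex 488/em 535 nm | read-out = percent response from loss of bead-bound FITC fluorescence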
ATG4B inhibitor: blocks human ATG4B protease cleavage of LC3 substrate; ATG4B cleavage of LC3-PLA2, NBD-HPC fluorescence, 1 h; inhibition, % at 8.33 µM; 0.51% of 340,000 active; AID 504462; Q9Y4P1; in the data active = inhibition above about 40%
Myeloid diff 2: promotes myeloid progenitor differentiation | 1% of 360,000 active | ER-HoxA9 myeloid progenitors, lysozyme-GFP differentiation, flow cytometry | calls only at 10 µM;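 active = normalized GFP-positive differentiation at or above the plate's own cutoff, the solvent-only control mean plus 3 SD; inconclusive = no clear call, values can overlap the other calls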;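 also: cells exposed to compound for four days before flow analysis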
Myeloid diff CP1: myeloid differentiation induction. calls only. AID 651706. ER-HoxA9 myeloid progenitors, GFP/Mac1 double-positive flow. shares compounds with Myeloid diff 2. 2% of 2,300 active;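 active = share of green or green-and-red cells above 9 and 9% in run 1 or 4 and 3% in run 2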
GFP autofluor: compound fluorescence in myeloid differentiation counter-screen | shares compounds with Myeloid diff 2 | ER-HoxA9 myeloid progenitors, no estrogen, GFP autofluorescence flow cytometry; vehicle wells 0%, positive control 100% | fluorescence response, % (concentration not given with the values) | 7.4% of 2,300 active;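 active = over 5% cells positive for green fluorescent reporter, or over 2% positive for both it and APC stain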;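 also: range taken on the double positive population between DMSO and positive control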
* marks the source's active call; other numbers are inactive results; i = inactive; ? = inconclusive; nt = not tested or not shown; + = active, no number. A selection: hits, their analogues and other compounds. The true share with any hit is near 3.3%.

SMILES	CendR NRP1 mod	ABCB6 inh 2	Exocytosis inh	Arr AP2 block	ATG4B inhibitor	Myeloid diff 2	Myeloid diff CP1	GFP autofluor
O=C(O)Cc1sc(N/N=C\c2ccncc2)nc1-c1ccccc1	-138.3	89.0	-0.8	1.9	0.5	i	i	0.0
CCOC(=O)c1csc(-c2csc(CCNC(=O)c3ccccc3)n2)n1	-2.0	98.0	-10.9	nt	nt	i	nt	nt
CCCOc1ccc(Cc2nn3c(=O)/c(=C/c4ccco4)sc3nc2=O)cc1	-27.0	105.0	0.1	11.4	1.6	i	i	0.0
O=C(NCc1ccncc1)C1Cc2c(-c3ccc(Cl)cc3)ccnc2O1 (centres undefined)	-10.7	101.0	4.2	nt	nt	i	nt	nt
CCOC(=O)C1CCN(Cc2cc(C(C)C)c(O)c(C(C)C)c2)CC1	1.8	99.0	0.4	38.3	-5.5	+	i	1.4
Cc1ccc(C(=O)OCc2nnc(-c3ccccc3)o2)s1	6.0	99.0	5.3	4.0	6.2	i	nt	nt
CCC(=O)NC(=S)NNC(=O)c1ccc(O)cc1	-6.7	100.0	0.1	-14.9	2.7	i	nt	nt
C[C@@H](NC(=O)c1[nH]cnc1C(=O)Nc1ccc(Cl)cc1)c1ccccc1	16.9	94.0	-0.4	9.0	-8.6	i	nt	nt
C[C@@H]1COC(=O)[C@@H](CC(=O)OC(C)(C)C)C/C=C\C[C@H](CC(=O)N(CCO)Cc2ccccc2)C(=O)N1	3.0	99.0	-3.7	nt	-2.3	i	nt	nt
COc1ccc(CCNS(=O)(=O)c2cccc(F)c2)cc1OC	-3.5	103.0	-1.9	-2.1	3.2	i	i	0.0
CCCc1nc2ccc(NC(C)=O)cc2c(=O)n1Cc1cccc(Cl)c1	-2.5	103.0	2.4	41.1	0.2	i	nt	nt
CCOc1ccc(NC(=O)COC(=O)Cn2nc(C)c([N+](=O)[O-])c2C)cc1OCC	16.4	114.0	1.4	-2.2	6.0	+	i	0.0
CC(C)Oc1ccccc1C1NC(=O)CCC1[N+](=O)[O-] (centres undefined)	0.0	109.0	5.0	26.7	-2.9	i	i	0.0
CCCCCCN1C[C@H](n2cc(-c3ccc(F)cc3)nn2)[C@@H](O)C[C@@H]1c1ccccc1	-7.8	94.0	1.0	nt	nt	i	nt	nt
Nc1ccc(NC(=O)c2ccccc2)c2c1C(=O)c1ccccc1C2=O	11.2	131.0	-3.1	-9.3	-7.2	i	i	0.0
CCCOn1nnnc1-c1ccccc1	1.2	99.0	0.5	18.9	-6.2	i	i	0.3
Cc1c(NC(=O)CSc2nnc(Nc3ccccc3)s2)c(=O)n(-c2ccccc2)n1C	-5.1	100.0	0.1	-4.0	5.3	i	nt	nt
CC1CN(c2sc(S(C)(=O)=O)nc2S(=O)(=O)c2ccc(Cl)cc2)CC(C)O1 (centres undefined)	19.0	100.0	0.0	0.2	2.2	i	i	0.4
Cc1ccc(NC(=O)CN(C)Cc2cc(=O)n3ccsc3n2)cc1	0.4	176.0	11.3	-7.3	23.0	i	i	1.3
CCN(CC)c1ccc(C=NNc2ccc([N+](=O)[O-])cn2)cc1	-51.7	345.0	-3.1	-17.6	-0.4	+	i	12.9*
O=C(c1nnsc1S(=O)c1ccc(Cl)cc1)N1CCOCC1 (centres undefined)	12.5	108.0	43.0	6.4	3.2	nt	nt	nt
COc1ccc(OC)c(NC(=O)CS(=O)(=O)Cc2ccccc2)c1	-4.7	104.0	-7.9	-5.4	-13.2	i	nt	nt
CCCC(=O)NC(=S)Nc1ccc(N2CCOCC2)c(Cl)c1	10.8	115.0	-11.0	21.6	12.1	i	i	0.0
C[n+]1ccccc1/C=C/c1ccc(F)c(F)c1	-11.4	96.0	-5.9	-8.5	-1.0	i	nt	nt
COC(=O)c1cn(NC(=O)c2ccc([N+](=O)[O-])cc2Cl)c(=O)c2ccccc12	5.3	96.0	-0.1	-16.6	7.6	+	i	1.2
SMILES	CendR NRP1 mod	ABCB6 inh 2	Exocytosis inh	Arr AP2 block	ATG4B inhibitor	Myeloid diff 2	Myeloid diff CP1	GFP autofluor
NC(=O)C1(N2CCCCC2)CCN(C(=O)c2cc(COc3c(F)cccc3F)on2)CC1	-5.1	148.0	-8.0	nt	nt	i	nt	nt
C=CCN(c1ccccc1OC)S(=O)(=O)c1ccc(Cl)c(C(=O)NCc2ccco2)c1	4.7	96.0	0.3	nt	nt	+	i	0.0
CS(=O)(=O)c1nc(S(=O)(=O)c2ccc(Cl)cc2)c(N2CCOCC2)s1	8.9	93.0	0.6	-11.0	-1.3	i	i	0.0
O=C1CCC[C@@H]2Cc3nc4ccc(O)cc4cc3[C@@H]3CCN1[C@H]23	-2.3	99.0	10.7	-1.7	-7.2	i	nt	nt
O=C(CCNC(=O)c1ccc(Br)cc1)NC1CCCc2ccccc21 (centres undefined)	-15.8	89.0	-6.1	33.1	3.9	+	+	0.0
CCOC(=O)c1cn[nH]c1NC(=S)Nc1ccc(Cl)cc1	1.9	91.0	38.3	-1.9	-5.1	i	nt	nt
CCOc1cc(C(N)=O)cc(Br)c1OC	5.8	97.0	-3.2	1.2	-4.7	i	nt	nt
COc1ccc(OC)c(CCNC(=O)c2ccc(NC3=NC4CS(=O)(=O)CC4S3)cc2)c1 (centres undefined)	0.8	100.0	-0.5	-1.2	-5.0	i	nt	nt
Cc1ccnc(NC(=O)c2ccc([N+](=O)[O-])o2)c1	7.0	96.0	0.9	6.9	-12.1	+	i	0.6
Cc1cc(F)ccc1S(=O)(=O)Nc1ncnc2sc3c(c12)CCC3	-3.3	102.0	-5.0	47.0	31.0	i	nt	nt
COc1ccc(OC)c(-c2csc(NC(=O)Cc3ccccc3F)n2)c1	8.5	96.0	50.0	-8.0	-24.5	i	nt	nt
COc1ccccc1N1CCN(C(=O)CCCCCn2c(=O)[nH]c3ccsc3c2=O)CC1	-5.6	100.0	-1.7	21.4	-1.6	i	nt	nt
CCCn1c(C(O)c2ccc(OC)c(OC)c2)nc2ccccc21 (centres undefined)	1.5	96.0	-4.9	-9.1	-3.8	i	nt	nt
O=C(Nc1cnc2ccccc2c1)N1CCOCC1	-0.2	95.0	0.7	8.7	3.1	i	i	0.0
COCCNC(=O)C1(C)CCCN(CCOc2ccc(Cl)cc2)C1 (centres undefined)	4.8	82.0	-6.4	nt	nt	i	nt	nt

Screening results deposited in PubChem by several laboratories.
